Like-named read-outs stand apart in the source and are kept apart here. Marks after values point to notes of the source that are not given here.
Legend:
young mdx mice = conditions: short term (2 wk) treatment; cited from earlier work
exercised mdx mice [1] = assay: Forelimb grip strength; format: in vivo, mouse; conditions: for Percentage change in normalized forelimb grip strength: vs mdx vehicle
Outline: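 Mice were treadmill-exercised to unmask the phenotype. Forelimb grip force was measured weekly with a grip strength meter, at least 48 h after the last treadmill session: at UNIBA in phase 1 (4 wk), and at UNIBA and AGA in phase 2 (12 wk). Values were normalized to body weight. Outputs were percentage change vs WT or mdx vehicle and recovery score relative to the WT–mdx difference.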

exercised mdx mice [2] = assay: Hindlimb grip strength; format: in vivo, mouse; conditions: 12 wk, AGA
Outline: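 In the 12-wk phase 2 study at AGA, treadmill-exercised mice had hindlimb grip force measured weekly with a grip strength meter, at least 48 h after the last treadmill session. Dosing was via drinking water at 10 or 50 mg/kg per day, with spring water as vehicle.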

DIA muscle of mdx mice = format: in vivo, mouse
EDL muscle of mdx mice = format: in vivo, mouse; conditions: for % change EDL twitch force: vs mdx vehicle
mdx EDL muscle fibers = format: in vivo, mouse; conditions: 4 wk
[3] = test system: FDB muscle fibers of mdx mice; assay: Fura-2 microfluorescence, resting cytosolic Ca2+ in isolated FDB myofibers; format: in vivo, mouse; conditions: 4 wk
Outline: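 FDB muscles were dissected after 4 wk of drinking-water dosing. Myofibers were isolated enzymatically in Ringer's with 0.8–1 mg/ml collagenase type XI-S for 45 min at 37°C, under constant agitation and O2 flux. Resting cytosolic Ca2+ was then measured by fura-2 microfluorescence (UNIBA).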

Ca2+-dependent calpains = assay: Calpain activity in DIA muscle lysates; format: in vivo, mouse; conditions: treated groups, 4 wk, not significant
[4] = test system: DIA and GC muscles of mdx mice; assay: Histologic evaluation; format: in vivo, mouse; conditions: for Change in % damaged, total damaged gastrocnemius (%) / CNFs in DIA / Change in % damaged, total damaged DIA (%): 12 wk; for Change in % damaged, total damaged gastrocnemius (%) / Change in % damaged, total damaged DIA (%): vs mdx vehicle; for CNFs in DIA: vehicle 72.3 ± 1.6
Outline: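 Diaphragm and left gastrocnemius were frozen in isopentane cooled in N2 (AGA) or paraffin-fixed (UNIBA). Sections of 6–10 μm were H&E-stained. Scored items: inflammation, degeneration, regeneration, centronucleated and normal fibers, and total damaged area. Five random images were taken per section, with blinded analysis on at least 6 animals per group.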

creatine kinase (CK) = assay: CK serum levels; format: in vivo, mouse
Outline: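 Serum was taken from blood drawn by cardiac puncture. CK was measured spectrophotometrically with a diagnostic kit. Mice received drinking-water dosing of 10 or 50 mg/kg per day, with spring water as vehicle.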

[5] = test system: RyR1, FKB1α, UTRN, MIOG, FSTN, BNIP3, TGF-β, CYBB; assay: Real-time PCR gene expression in GC muscle; format: in vivo, mouse
Outline: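 Total RNA was extracted from gastrocnemius (UNIBA) and reverse-transcribed at 25°C for 10 min, 42°C for 50 min and 70°C for 15 min. TaqMan real-time PCR used 8 ng cDNA per reaction, singleplex, in triplicate. Targets were RyR1, FKBP1α, utrophin, myogenin, follistatin, BNIP3, TGF-β and CYBB, normalized to GAPDH.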

[6] = S48168 plasma and GC muscle levels; format: in vivo, mouse; conditions: for Skeletal muscle (GC) concentration (mean) / Plasma concentration (mean): AGA; for Plasma concentration (mean): 20–30 min after drinking water withdrawn; for concentration at 2 h: mdx, mouse, oral, UNIBA
Outline: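 Drug levels in plasma and gastrocnemius were measured by LC-MS/MS (ESI+, PFP column) after protein precipitation on phospholipid-removal plates, with a stable-isotope-labelled internal standard. In phase 2, blood was collected 20–30 min (AGA) or 2 h (UNIBA) after drinking water was withdrawn, following 12 wk of dosing at 10 or 50 mg/kg per day.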

[7] = Body weight, organ and muscle mass; format: in vivo, mouse
Outline: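 mdx and WT mice given test compound in spring water (vehicle) ad libitum, targeting 10 or 50 mg/kg per day. Dose was calculated from weekly water volume per cage divided by animals and normalized to mean body weight. Body weight was tracked over 4 or 12 wk of treatment. Data are means ± sem. WT vs mdx vehicle was compared by unpaired t test; doses vs mdx vehicle by 1-way ANOVA with Dunnett's test.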

[8] = test system: PKA-phosphorylated RyR channels in SR vesicles from either cardiac or skeletal muscles; assay: Calstabin rebinding to RyR channels in SR vesicles; format: binding; conditions: data not shown
Oral bioavailability = format: in vivo; conditions: data not shown
[9] = 50 mg/kg per day, 4 wk, not significant

## COc1ccc2c(c1)CN(C)CCS2 [S107]
Young mdx mice
  Muscle function in young mdx mice: improved muscle function

## COc1ccc2c(c1)CN(Cc1ccc(C(=O)O)cc1)CCS2 [S48168/ARM210]
Exercised mdx mice [1]; 10 mg/kg per day, 12 wk, AGA
  Normalized forelimb grip strength vs mdx vehicle: no statistically significant effect
Exercised mdx mice [1]; 10 mg/kg, week 12, UNIBA
  Recovery score, normalized forelimb force: 35%
Exercised mdx mice [1]; 10 mg/kg, week 12, UNIBA, vehicle 4.06 ± 0.20
  Normalized forelimb force: 5 ± 0.23 KGF/kg
Exercised mdx mice [1]; 10 mg/kg/d, 12 wk, AGA
  Percentage change in normalized forelimb grip strength: +3%
Exercised mdx mice [1]; 50 mg/kg per day, 12 wk, AGA, vehicle 3.62 ± 0.14
  Normalized forelimb grip strength: 3.99 ± 0.15 KGF/kg
Exercised mdx mice [1]; 50 mg/kg per day, W4, phase 1 UNIBA
  Recovery score, absolute forelimb strength: 70%
Exercised mdx mice [1]; 50 mg/kg, week 12, UNIBA
  Recovery score, normalized forelimb force: 12%
Exercised mdx mice [1]; 50 mg/kg/d, 12 wk, AGA
  Percentage change in normalized forelimb grip strength: +10** %
Exercised mdx mice [1]; 50 mg/kg/d, 12 wk, UNIBA
  Percentage change in normalized forelimb grip strength: +8%
Exercised mdx mice [2]; 50 mg/kg per day
  Normalized hindlimb grip strength: statistically significant ameliorative effect
Exercised mdx mice [2]; treatment groups
  Absolute hindlimb grip strength vs mdx vehicle: no differences
DIA muscle of mdx mice; 10 mg/kg per day, 12 wk, UNIBA, vs mdx vehicle
  % change DIA twitch force: +2%
DIA muscle of mdx mice; 50 mg/kg per day, 4 wk
  DIA specific tetanic force vs mdx vehicle: significantly higher
DIA muscle of mdx mice; 50 mg/kg per day, 4 wk, 120 and 140 Hz
  DIA force–frequency relationship vs mdx vehicle: significantly higher values
DIA muscle of mdx mice; any dose level, 4 wk
  DIA fatigue and recovery from fatigue: no effect
EDL muscle of mdx mice; 10 mg/kg per day, 12 wk, AGA
  % change EDL twitch force: −2%
EDL muscle of mdx mice; 10 mg/kg per day, 12 wk, UNIBA
  % change EDL twitch force: −1%
EDL muscle of mdx mice; 50 mg/kg per day, 12 wk, AGA
  % change EDL twitch force: +6%
EDL muscle of mdx mice; 50 mg/kg per day, 12 wk, UNIBA
  EDL stiffness: slight but not significant amelioration
EDL muscle of mdx mice; 12 wk, data not shown
  EDL fatigue-related decline in force and recovery from fatigue vs mdx vehicle: no differences
  EDL muscle-contraction kinetics (time to peak, half relaxation time): no effect
EDL muscle of mdx mice; both doses, 4 wk
  EDL muscle force (twitch and specific tetanic): no effect
EDL muscle of mdx mice; either dose, 12 wk, UNIBA
  Force decrease in EDL muscle from eccentric contraction: No protective effect
Mdx EDL muscle fibers; 50 mg/kg per day, all durations of depolarizing pulses
  Mechanical threshold: potential for fiber contraction, rheobase voltage: significant shift in the potential for fiber contraction toward WT values
Mdx EDL muscle fibers; printed 50 mg/kg per day
  Mechanical threshold: rheobase voltage: slight but nonsignificant effect
[3]; 10 mg/kg per day
  Level of cytosolic Ca2+ vs mdx vehicle: no difference
[3]; 50 mg/kg per day
  Reduction in cytosolic Ca2+ vs mdx vehicle myofibers: 25%
Ca2+-dependent calpains
  Calpain activity in DIA: trend toward a reduction
[4]; 10 mg/kg per day, AGA
  Change in % damaged, total damaged gastrocnemius (%): 1%
[4]; 10 mg/kg, UNIBA
  CNFs in DIA: 62.4 ± 2.9%
[4]; 50 mg/kg per day, 4 wk
  Percentage of regenerating area in GC: significant increases
[4]; [9]
  Percentage of regeneration in DIA: increase in the percentage of regeneration
  Percentage of total damage in DIA: reduction in the percentage of total damage
[4]; 50 mg/kg per day, 4 wk, significant
  Percentage of total damage in GC: decreases
[4]; 50 mg/kg per day, AGA
  Change in % damaged, total damaged DIA (%): −10* %
  Change in % damaged, total damaged gastrocnemius (%): 5%
[4]; 50 mg/kg per day, UNIBA
  Change in % damaged, total damaged DIA (%): −19%
[4]; 50 mg/kg, UNIBA
  CNFs in DIA: 53.3 ± 2.5%
[4]; either dose, 4 wk
  Number of CNF vs normal fibers in DIA or GC: No marked differences
Creatine kinase (CK); 12 wk, UNIBA and AGA
  CK level: no significant changes
Creatine kinase (CK); either dosage, 4 wk
  Serum level of CK vs mdx vehicle: No significant change
[5]; 50 mg/kg per day, 4 wk
  BNIP3 gene expression level vs mdx vehicle: trend toward an increase
  Gene expression of RyR1 compared with WT mice: significant increase
[5]; 10 or 50 mg/kg per day, 4 wk
  Expression of RyR1, FKB1α, UTRN, MIOG, FSTN, TGF-β, or CYBB vs mdx vehicle: No significant changes
[5]; any dose, 12 wk
  Expression level of RyR1, calstabin, or BNIP3: No significant changes
[6]; 10 mg/kg, 12 wk treatment
  Skeletal muscle (GC) concentration (mean): 0.552 µg/g
  Plasma concentration (mean): 6125 ng/mL
[6]; 50 mg/kg, 12 wk treatment
  Skeletal muscle (GC) concentration (mean): 1.716 µg/g
  Plasma concentration (mean): 18775 ng/mL
[6]; gastrocnemius (GC) skeletal muscle, 10 mg/kg, Skeletal muscle (GC) concentration (mean), 4 wk treatment
  concentration at 2 h: 151 ng/g
[6]; gastrocnemius (GC) skeletal muscle, 10 mg/kg, Skeletal muscle (GC) concentration (mean), 12 wk treatment
  concentration at 2 h: 123 ng/g
[6]; gastrocnemius (GC) skeletal muscle, 50 mg/kg, Skeletal muscle (GC) concentration (mean), 4 wk treatment
  concentration at 2 h: 512 ng/g
[6]; gastrocnemius (GC) skeletal muscle, 50 mg/kg, Skeletal muscle (GC) concentration (mean), 12 wk treatment
  concentration at 2 h: 1160 ng/g
[6]; plasma, 10 mg/kg, Plasma concentration (mean), 10 mg/kg, 4 wk treatment, about 2 h after drinking water withdrawn
  concentration at 2 h: 881 ng/mL
[6]; plasma, 50 mg/kg, Plasma concentration (mean), 50 mg/kg, 4 wk treatment, about 2 h after drinking water withdrawn
  concentration at 2 h: 3020 ng/mL
[7]; 10 mg/kg per day, 4 wk
  Heart mass normalized to body weight vs mdx vehicle: lower normalized mean value
[7]; 10 mg/kg per day, 12 wk, UNIBA
  Quadriceps mass, absolute and normalized: significant increase
[7]; 50 mg/kg per day, 12 wk, UNIBA, n = 8
  Liver mass normalized to body weight: 56.39 ± 2.61 g/g × 1000
[7]; 4 wk
  Mass of various skeletal muscles: no drug effect
[7]; 10 or 50 mg/kg per day, 4 wk, phase 1
  Body weight vs mdx vehicle: no changes in body weight
[7]; 12 wk, UNIBA and AGA, any time point
  Body weight vs mdx vehicle: no changes in body weight
[8]
  Calstabin binding to PKA-phosphorylated RyR channels: effectively re-establish calstabin binding
Oral bioavailability
  Oral bioavailability: good oral bioavailability
